Screening results as filed in PubChem.
TAAR1 antag = human TAAR1 antagonists, primary screen, Fluo-8 calcium fluorescence, CHO RD-HGA16 cells. Trace amine-associated receptor 1 (Homo sapiens), Q96RJ0. antagonist. inhibition, % at 3 µM. hit rate 1.5% among 360,000;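 active = inhibition above a per-plate cutoff, the mean inhibition of test compounds on that plate plus 3 SD, cut at about 49% in these data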;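 note: 0% = DMSO plus EC80 beta-PEA response and 100% = DMSO alone without agonist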
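Assay system: RD-HGA16 CHO cells with stable hTAAR1 and Gα16 / Reagent: EC80 β-phenethylamine stimulus / Doses: 3 µM, single point / Timing: dye loading 75 min at 37 °C, then 30 min room temperature / Measured by: Fluo-8 intracellular calcium dye fluorescence, real-time kinetic reads / Controls: vehicle wells and EC80 agonist wells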
Platelet DG rel = inhibitors of platelet dense granule secretion, primary screen, cell-based, MLPCN, human platelets; human platelet-rich plasma, SFLLRN dense granule ATP release, luminescence; inhibition, %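 (compounds screened at 7.5 µM in platelet-rich plasma)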; hit rate 0.22% among 300,000; AID 1663, 2009;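 active = mean replicate score, as percent of positive control, at or above 50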
Rce1 inhib = yeast Rce1p protease inhibitors, primary screen, biochemical, fluorescence, cell-free homogeneous. yeast membranes, quenched prenylated peptide cleavage fluorescence. calls only. hit rate 0.27% among 290,000. AID 2563, 2010;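 active = fall in fluorescence gain of 50% or more versus controls, with final raw signal at or below 3038400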;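 note: plate controls were neutral control wells for no effect and wells lacking membranes for full effect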
Target sequence (Q03530 whole entry, looked up): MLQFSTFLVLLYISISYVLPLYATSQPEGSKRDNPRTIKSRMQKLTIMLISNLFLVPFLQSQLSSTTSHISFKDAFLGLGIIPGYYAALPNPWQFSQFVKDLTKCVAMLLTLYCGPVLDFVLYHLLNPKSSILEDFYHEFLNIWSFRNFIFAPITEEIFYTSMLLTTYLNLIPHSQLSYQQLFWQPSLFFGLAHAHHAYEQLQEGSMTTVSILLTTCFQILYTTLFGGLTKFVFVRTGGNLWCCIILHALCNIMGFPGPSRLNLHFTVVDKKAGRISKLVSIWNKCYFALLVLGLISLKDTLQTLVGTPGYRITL
VLA-4 inh = inhibition in human VLA-4 binding assay, primary screen, VLA-4 allosteric modulator project, MLPCN library, flow cytometry, VLA-4 expressing cells; ligand binding flow cytometry; inhibition, % (about 7 µM as worked out from the volumes in the protocol); hit rate 0.2% among 330,000; in the data active = inhibition above about 50%
TAAR1 ag = human TAAR1 agonists, primary screen, Fluo-8 calcium fluorescence, CHO RD-HGA16 cells | vehicle wells 0%, saturating PEA agonist 100% | hit rate 0.99% among 360,000 | AID 624467, 2012 | activation, % at 3 µM;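 active = activation above the mean activation of all test compounds in the run plus 3 SD, cut at about 38% in these data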
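System: CHO-derived RD-HGA16 cells with stable Gα16 and human TAAR1. Times: 17-24 h plating, Fluo-8 75 min 37 °C, 30 min RT. Measured by: calcium-sensitive Fluo-8 signal, excitation 470-495, emission 515-575 nm. Read-out basis: % activation relative to PEA EC100 response. Control set: DMSO and PEA EC100. Repeats: no replicates (n 1).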
VLA-4 allo CP = retest of VLA-4 allosteric modulators, confirmation, cell-based, cherry-picked plates, U937, HUTS-21 LIBS antibody; shares compounds with VLA-4 inh; U937 cells, HUTS-21 LIBS mAb binding, flow cytometry; LDV ligand present at threefold Kd; inhibition, % at 6.7 µM; hit rate 2% among 1,300; AID 2813, 2010; in the data active = inhibition above about 40%;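 note: 0% = ligand without compound and 100% = no ligand background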
nonsel antag count = nonselective antagonists in TAAR1 counter-screen cells, counter-screen for hTAAR1 antagonist project, cell-based, fluorescence, calcium | shares compounds with TAAR1 antag | hit rate 77% among 2,400 | inhibition, % at 3 µM | AID 651780, 2012 | counterscreen cell line, antagonist mode; in the data active = inhibition above about 22%;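 note: CHO-Ga16 host cells stimulated with ATP at an EC80 level; 0% = agonist EC80 plus vehicle and 100% = vehicle without agonist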
TAAR1 ant conf = human TAAR1 antagonists, retest of hits, confirmation, cell-based, fluorescence | shares compounds with TAAR1 antag | TAAR1-expressing cells, fluorescence antagonist read-out | inhibition, % at 3 µM | hit rate 40% among 2,400 | AID 651785, 2012; in the data active = inhibition above about 49%;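 note: CHO-Ga16 host cells challenged with agonist PEA near its EC80; 0% = agonist at EC80 plus vehicle and 100% = vehicle with no agonist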
Ga16 nonsel ag = calcium activation in Ga16-expressing cells, counter-screen for TAAR1 antagonist project, cell-based, fluorescence; agonist counterscreen; AID 651953, 2012; shares compounds with TAAR1 antag; activation, % at 3 µM; hit rate 18% among 2,400; in the data active = activation above about 12%;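 note: 0% = vehicle wells and 100% = saturating stimulus response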
TAAR1 ag counter = TAAR1 activation by candidate antagonists – cell-based, fluorescence, counter-screen for TAAR1 antagonist project; shares compounds with TAAR1 antag; hit rate 2% among 2,400; hTAAR1 cell line, agonist mode; AID 651955, 2012; activation, % at 3 µM; in the data active = activation above about 37%;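 note: CHO cells stably expressing TAAR1 with calcium dye readout; 0% = DMSO vehicle and 100% = full agonist response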
* marks the source's active call; other numbers are inactive results; i = inactive; x = no result shown. Hits are enriched below; roughly 2.6% of the tested compounds scored in any of these assays.

SMILES | TAAR1 antag | Platelet DG rel | Rce1 inhib | VLA-4 inh | TAAR1 ag | VLA-4 allo CP | others
Cc1cc(C)n(-c2nc(C)nc(N)n2)n1 | 13.8 | -3.8 | i | 1.1 | 7.8 | -4.2
Cc1nn(-c2ccccc2)c(C)c1NC(=O)COC(=O)c1ccccc1 | 11.7 | x | x | 0.0 | 5.5 | x
CC1CCCC(C)N1C(=O)COC(=O)c1ccccc1O (stereo not drawn) | 17.7 | x | x | -2.8 | 3.8 | 6.7
CN(C)/C(=C\C(=O)c1ccccc1)C(=O)c1ccccc1 | -10.8 | x | x | x | 0.9 | -7.6
CCOC(=O)CSc1nc(C)[nH]c1[N+](=O)[O-] | -11.3 | -1.1 | x | 41.4 | 5.8 | -0.4
Cc1ccc([N+](=O)[O-])cc1NC(=O)CSc1n[nH]c(-c2cccnc2)n1 | -19.6 | -1.7 | i | 0.7 | -0.7 | x
CN1CC(=O)Nc2ccccc2C1=O | -5.5 | -1.0 | i | 41.8 | -0.1 | -10.2
CC(C(=O)NCc1ccc(F)cc1)c1ccc([N+](=O)[O-])cc1 (stereo not drawn) | 3.9 | 2.0 | i | -11.8 | 2.9 | x
O=C(COC(=O)c1ccccc1C(=O)c1ccc(Cl)c([N+](=O)[O-])c1)NC1CCCCCC1 | 73.8* | -9.1 | i | 62.0* | 13.0 | 32.3 | nonsel antag count=34.9*;TAAR1 ant conf=53.7*;Ga16 nonsel ag=8.7;TAAR1 ag counter=9.6
COc1ccc(S(=O)(=O)Nc2ncccn2)cc1 | 104.7* | 0.7 | i | 5.5 | -3.4 | 3.3 | nonsel antag count=2.7;TAAR1 ant conf=-1.3;Ga16 nonsel ag=0.7;TAAR1 ag counter=1.2
O=C(c1cc(-c2cccnc2)nc2ccc(Br)cc12)N1CCN(c2ncccn2)CC1 | 51.0* | 2.9 | i | 1.0 | 19.7 | -3.0 | nonsel antag count=33.8*;TAAR1 ant conf=56.5*;Ga16 nonsel ag=10.0;TAAR1 ag counter=12.2
N#C/C(=C\c1cc(O)c(O)c(O)c1)C(N)=O | -10.6 | 1.3 | i | 4.1 | -0.1 | 2.4
CCCCC[C@@H]1C=C(C(=O)O)[C@H](c2ccc(CC)cc2)N1S(=O)(=O)c1ccc(C)cc1 | 8.9 | x | x | 35.1 | -0.2 | -0.8
CCCS(=O)(=O)NC(=O)C1(C)CCCN(C(=O)c2cc(-c3ccccc3)cs2)C1 (stereo not drawn) | -27.0 | x | x | x | 5.1 | x
Nc1cc(Cl)ccc1C(=O)OCC(=O)N1CCCCCC1 | 103.3* | x | x | 14.0 | 2.4 | -9.5 | nonsel antag count=11.2;TAAR1 ant conf=4.9;Ga16 nonsel ag=4.3;TAAR1 ag counter=7.4
COc1cc2c(c(OC)c1)C(c1cccc(OC)c1OC)CC(=O)N2 (stereo not drawn) | 0.5 | 30.4 | i | 30.7 | 1.9 | 0.0
O=c1[nH][nH]c2c1[C@H](CCc1cccc(Cl)c1)O[C@H](C1CCCC1)C2 | -1.7 | x | x | x | -0.9 | x
O=C(C=C(C(=O)c1ccccc1)c1ccccc1)c1ccccc1 | -13.6 | x | x | x | -0.6 | x
COc1ccc(CNC(=O)CN(C)S(=O)(=O)c2ccccc2)cc1 | -3.6 | -4.7 | i | 52.3* | 5.1 | 0.7
